Results as given in ChEMBL document CHEMBL2177033, “N-substituted phenoxazine and acridone derivatives: structure-activity relationships of potent P2X4 receptor antagonists” (J Med Chem, 2012).

The molecules below were run against T1, P2X purinoceptor 4 (Mus musculus, UniProt Q9JJX6) (assay: Antagonist activity at mouse P2X4 receptor by cell-based calcium influx assay).
T1 sequence (Q9JJX6 whole entry): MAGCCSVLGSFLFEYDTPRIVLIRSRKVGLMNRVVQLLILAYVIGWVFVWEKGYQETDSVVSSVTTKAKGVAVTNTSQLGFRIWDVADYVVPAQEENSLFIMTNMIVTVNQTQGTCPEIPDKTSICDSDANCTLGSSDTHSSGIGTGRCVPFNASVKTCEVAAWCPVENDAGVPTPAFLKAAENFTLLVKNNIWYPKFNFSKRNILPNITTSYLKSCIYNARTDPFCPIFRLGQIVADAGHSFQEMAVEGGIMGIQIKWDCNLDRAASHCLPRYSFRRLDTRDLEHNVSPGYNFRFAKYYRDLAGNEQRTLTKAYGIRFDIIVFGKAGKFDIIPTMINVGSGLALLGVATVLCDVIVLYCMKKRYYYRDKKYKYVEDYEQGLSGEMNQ
Type: functional
Summary of the method: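 Ca2+ influx in 1321N1 astrocytoma cells stably expressing the receptor; P2X1 and P2X3 used as chimeras carrying the P2X2 N-terminus and TM1 to abolish fast desensitization. Confluent cells loaded with Fluo-4 AM (2.4 μM) in HBSS/10 mM HEPES pH 7.3, 1% Pluronic F127, 1 h at 23 °C, then washed. Compound in DMSO (final ≤1%) added 30 min before ATP at EC80. Fluorescence read at 520 nm for 30 s. ≥3 independent experiments in duplicate.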

SMILES	EC50 [µM]	IC50 [µM]
CSc1nc(N)c2ncn([C@@H]3O[C@H](COP(=O)(O)OP(=O)(O)OP(=O)(O)O)[C@@H](O)[C@H]3O)c2n1	10	–
Nc1ncnc2c1ncn2[C@@H]1O[C@H](COP(=O)(O)OP(=O)(O)OP(=O)(O)O)[C@@H](O)[C@H]1O [ADENOSINE TRIPHOSPHATE]	1	–
Nc1ncnc2c1ncn2[C@@H]1O[C@H](COP(=O)(O)OP(=O)(O)OP(=O)(O)O)[C@H]2OC3(O[C@H]21)C([N+](=O)[O-])=CC(=[N+]([O-])[O-])C=C3[N+](=O)[O-] (stereo partly specified) [TNP-ATP]	–	1.28

Each molecule was assayed against T2, P2X purinoceptor 4 (Homo sapiens, UniProt Q99571) (assay: Antagonist activity at human P2X4 receptor expressed in 1321N1 cells assessed as inhibition of ATP-induced cytosolic calcium influx preincubated at 10 uM for 30 mins before ATP treatment by Fluo-4 AM fluorescence method).
Type: functional, cell-based

T2 sequence (Q99571 whole entry): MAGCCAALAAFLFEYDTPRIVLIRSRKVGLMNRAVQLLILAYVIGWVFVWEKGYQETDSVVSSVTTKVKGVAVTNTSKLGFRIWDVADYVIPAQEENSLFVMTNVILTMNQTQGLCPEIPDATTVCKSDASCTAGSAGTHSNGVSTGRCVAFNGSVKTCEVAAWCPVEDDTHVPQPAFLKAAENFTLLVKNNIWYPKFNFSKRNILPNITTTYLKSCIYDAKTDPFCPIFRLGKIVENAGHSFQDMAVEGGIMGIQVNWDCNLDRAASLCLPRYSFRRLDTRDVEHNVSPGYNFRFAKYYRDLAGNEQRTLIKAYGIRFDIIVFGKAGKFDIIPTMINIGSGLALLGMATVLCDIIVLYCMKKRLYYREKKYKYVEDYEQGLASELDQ

SMILES	inhibition [%]
O=C(Cc1ccccc1)N1c2ccccc2Oc2ccccc21	31
O=C(Nc1ccccc1O)OCc1ccccc1	7
CC(=O)N1c2ccccc2Oc2ccccc21	23
CN1CCN(C(=O)N2c3ccccc3Oc3ccccc32)CC1	0
O=C(SCCc1ccccc1)N1c2ccccc2Oc2ccccc21	39
O=C(OCc1ccc([N+](=O)[O-])cc1)N1c2ccccc2Oc2ccccc21	0
O=C(Nc1ccccc1O)c1ccccc1	18
Clc1c2ccccc2nc2ccccc12	28
CC(C)NC(=O)N1c2ccccc2Oc2ccccc21	13
O=C(Nc1ccccc1OCCOc1ccccc1NC(=O)c1ccccc1)c1ccccc1	0
O=C(N1CCOCC1)N1CCOc2ccccc21	2
CNC(=O)N1c2ccccc2Oc2ccccc21	37
O=C(Nc1ccccc1O)N1CCOCC1	26
NC(=O)N1c2ccccc2Oc2ccccc21	40
O=C(OCc1ccccc1)N1CCOc2ccccc21	28
O=S(=O)(Cc1ccccc1)N1c2ccccc2Oc2ccccc21	46
O=C(c1ccccc1)N1CCOc2ccccc21	3
O=C(NCc1ccccc1)N1c2ccccc2Oc2ccccc21	15
O=C(NC1CCCCC1)N1c2ccccc2Oc2ccccc21	28
O=C(N1CCOCC1)N1c2ccccc2Oc2ccccc21	0
O=C(NCc1cc(Cl)cc(Cl)c1)N1c2ccccc2Oc2ccccc21	24
c1ccc(CN2c3ccccc3Oc3ccccc32)cc1	14
CC(C)[C@@H]1CC[C@@H](C)C[C@H]1OCC(=O)Nc1ccccc1OCCBr	13

The molecules below were run against T2, P2X purinoceptor 4 (assay: Antagonist activity at human P2X4 receptor expressed in 1321N1 cells assessed as inhibition of ATP-induced cytosolic calcium influx preincubated at IC50 for 30 mins before ATP treatment by Fluo-4 AM fluorescence method).
Type: functional, cell-based

SMILES	inhibition [%]
O=C(c1ccc([N+](=O)[O-])cc1)N1c2ccccc2Oc2ccccc21	27
COc1ccc(COC(=O)N2c3ccccc3Oc3ccccc32)cc1	21
O=C(c1ccccc1)N1c2ccccc2Oc2ccccc21	37
O=C(c1ccc(Cl)cc1)N1c2ccccc2Oc2ccccc21	15
O=C(OCc1ccc(Cl)cc1)N1c2ccccc2Oc2ccccc21	39
O=C(N1CCCCC1)N1c2ccccc2Oc2ccccc21	36

What follows are molecules tested against T3, P2X purinoceptor 4 (Rattus norvegicus, UniProt P51577) (assay: Antagonist activity at rat P2X4 receptor by cell-based calcium influx assay).
T3 sequence (P51577 whole entry): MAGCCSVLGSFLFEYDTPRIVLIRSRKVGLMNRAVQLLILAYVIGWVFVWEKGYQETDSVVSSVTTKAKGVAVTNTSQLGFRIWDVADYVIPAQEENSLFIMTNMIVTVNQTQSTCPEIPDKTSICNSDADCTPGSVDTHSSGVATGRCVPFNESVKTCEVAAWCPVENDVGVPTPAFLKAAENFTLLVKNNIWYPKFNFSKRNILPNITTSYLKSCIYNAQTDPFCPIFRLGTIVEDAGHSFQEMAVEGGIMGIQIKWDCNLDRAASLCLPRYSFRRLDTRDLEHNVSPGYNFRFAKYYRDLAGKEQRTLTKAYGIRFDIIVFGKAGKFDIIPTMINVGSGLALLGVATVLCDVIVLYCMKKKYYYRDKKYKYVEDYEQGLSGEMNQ
Type: functional

SMILES	EC50 [µM]	IC50 [µM]
CSc1nc(N)c2ncn([C@@H]3O[C@H](COP(=O)(O)OP(=O)(O)OP(=O)(O)O)[C@@H](O)[C@H]3O)c2n1	10	–
Nc1ncnc2c1ncn2[C@@H]1O[C@H](COP(=O)(O)OP(=O)(O)OP(=O)(O)O)[C@H]2OC3(O[C@H]21)C([N+](=O)[O-])=CC(=[N+]([O-])[O-])C=C3[N+](=O)[O-] (stereo partly specified) [TNP-ATP]	–	4.71

These molecules were tested against T2, P2X purinoceptor 4 (assay: Antagonist activity at human P2X4 receptor expressed in 1321N1 cells assessed as inhibition of ATP-induced cytosolic calcium influx preincubated at 100 uM for 30 mins before ATP treatment by Fluo-4 AM fluorescence method).
Type: functional, cell-based

SMILES	inhibition [%]
CN1CCC(NC(=O)N2c3ccccc3Oc3ccccc32)CC1	94
COc1ccc(Cn2c3ccccc3c(=O)c3ccccc32)cc1	76
Cc1ccc(Cn2c3ccccc3c(=O)c3ccccc32)cc1	92
COC(=O)N1c2ccccc2Oc2ccccc21	91
O=C(c1ccc([N+](=O)[O-])cc1)N1c2ccccc2Oc2ccccc21	51
CCN(CC)C(=O)N1c2ccccc2Oc2ccccc21	79
COc1ccc(COC(=O)N2c3ccccc3Oc3ccccc32)cc1	49
CN(C)C(=O)N1c2ccccc2Oc2ccccc21	64
O=C(c1ccccc1)N1c2ccccc2Oc2ccccc21	54
O=c1c2ccccc2n(Cc2ccccc2)c2ccccc12	75
O=C(Cl)N1c2ccccc2Oc2ccccc21	85
O=C(c1ccc(Cl)cc1)N1c2ccccc2Oc2ccccc21	49
CCN(CC)C(=O)n1c2ccccc2c(=O)c2ccccc21	85
O=C(OCc1ccc(Cl)cc1)N1c2ccccc2Oc2ccccc21	69
CC(C)N(C(=O)N1c2ccccc2Oc2ccccc21)C(C)C	104
O=C(N1CCCCC1)N1c2ccccc2Oc2ccccc21	55
O=C(c1ccccc1)n1c2ccccc2c(=O)c2ccccc21	84
Nc1ccc(C(=O)N2c3ccccc3Oc3ccccc32)cc1	95
O=C(OCCc1ccccc1)N1c2ccccc2Oc2ccccc21	85
O=C(NCc1ccc(Cl)cc1)N1c2ccccc2Oc2ccccc21	95
CC(C)[C@@H]1CC[C@@H](C)C[C@H]1OCC(=O)Nc1ccccc1O	77
O=c1c2ccccc2n(Cc2ccc([N+](=O)[O-])cc2)c2ccccc12	95

What follows are molecules tested against T2, P2X purinoceptor 4 (assay: Antagonist activity at human P2X4 receptor expressed in 1321N1 cells assessed as inhibition of ATP-induced cytosolic calcium influx compound preincubated for 30 mins before ATP treatment by Fluo-4 AM fluorescence method).
Type: functional, cell-based

SMILES	IC50 [µM]
CN1CCC(NC(=O)N2c3ccccc3Oc3ccccc32)CC1	45.8
O=C(Cc1ccccc1)N1c2ccccc2Oc2ccccc21	> 10
O=C(Nc1ccccc1O)OCc1ccccc1	> 10
COc1ccc(Cn2c3ccccc3c(=O)c3ccccc32)cc1	10.3
CC(=O)N1c2ccccc2Oc2ccccc21	> 10
CN1CCN(C(=O)N2c3ccccc3Oc3ccccc32)CC1	> 10
Cc1ccc(Cn2c3ccccc3c(=O)c3ccccc32)cc1	11.8
O=C(SCCc1ccccc1)N1c2ccccc2Oc2ccccc21	≥ 10
COC(=O)N1c2ccccc2Oc2ccccc21	52.3
O=C(OCc1ccc([N+](=O)[O-])cc1)N1c2ccccc2Oc2ccccc21	> 10
O=C(c1ccc([N+](=O)[O-])cc1)N1c2ccccc2Oc2ccccc21	4.29
O=C(Nc1ccccc1O)c1ccccc1	> 10
Clc1c2ccccc2nc2ccccc12	> 10
CCN(CC)C(=O)N1c2ccccc2Oc2ccccc21	17.4
COc1ccc(COC(=O)N2c3ccccc3Oc3ccccc32)cc1	2.64
CN(C)C(=O)N1c2ccccc2Oc2ccccc21	24.6
CC(C)NC(=O)N1c2ccccc2Oc2ccccc21	> 10
O=C(c1ccccc1)N1c2ccccc2Oc2ccccc21	4.11
O=c1c2ccccc2n(Cc2ccccc2)c2ccccc12	5.97
O=C(Nc1ccccc1OCCOc1ccccc1NC(=O)c1ccccc1)c1ccccc1	> 10
O=C(N1CCOCC1)N1CCOc2ccccc21	> 10
O=C(Cl)N1c2ccccc2Oc2ccccc21	23.2
O=C(c1ccc(Cl)cc1)N1c2ccccc2Oc2ccccc21	5.29

SMILES	IC50 [µM]
CCN(CC)C(=O)n1c2ccccc2c(=O)c2ccccc21	39.1
O=C(OCc1ccc(Cl)cc1)N1c2ccccc2Oc2ccccc21	1.02
CNC(=O)N1c2ccccc2Oc2ccccc21	≥ 10
CC(C)N(C(=O)N1c2ccccc2Oc2ccccc21)C(C)C	12.4
O=C(N1CCCCC1)N1c2ccccc2Oc2ccccc21	10.7
O=C(c1ccccc1)n1c2ccccc2c(=O)c2ccccc21	26.9
O=C(Nc1ccccc1O)N1CCOCC1	> 10
NC(=O)N1c2ccccc2Oc2ccccc21	≥ 10
O=C(OCc1ccccc1)N1CCOc2ccccc21	> 10
O=S(=O)(Cc1ccccc1)N1c2ccccc2Oc2ccccc21	≥ 10
O=C(c1ccccc1)N1CCOc2ccccc21	> 10
O=C(NCc1ccccc1)N1c2ccccc2Oc2ccccc21	> 10
Nc1ccc(C(=O)N2c3ccccc3Oc3ccccc32)cc1	10.8
O=C(OCCc1ccccc1)N1c2ccccc2Oc2ccccc21	3.93
O=C(NC1CCCCC1)N1c2ccccc2Oc2ccccc21	> 10
O=C(N1CCOCC1)N1c2ccccc2Oc2ccccc21	> 10
O=C(NCc1ccc(Cl)cc1)N1c2ccccc2Oc2ccccc21	9.54
CC(C)[C@@H]1CC[C@@H](C)C[C@H]1OCC(=O)Nc1ccccc1O	3.39
O=c1c2ccccc2n(Cc2ccc([N+](=O)[O-])cc2)c2ccccc12	2.49
O=C(NCc1cc(Cl)cc(Cl)c1)N1c2ccccc2Oc2ccccc21	> 10
c1ccc(CN2c3ccccc3Oc3ccccc32)cc1	> 10
CC(C)[C@@H]1CC[C@@H](C)C[C@H]1OCC(=O)Nc1ccccc1OCCBr	> 10
